pEC50, pIC50: −log10 of the molar value. Where a SMILES comes first, the peptide text is derived from it. Bridges are numbered along the chain shown (N, C = ends).
Experiments:
CEM-SS = assay: Cytotoxicity against human CEM-SS cells by XTT assay; format: cell-based
[1] = system: Human immunodeficiency virus 1; assay: Antiviral activity against HIV1 RF infected in human CEM-SS cells assessed as inhibition of virus induced cytopathic effect by XTT assay; format: functional, organism-based; conditions: Human immunodeficiency virus 1, RF
In short: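 HIV-1RF infection of CEM-SS, a human T-lymphoblastoid cell line, in vitro; inhibition of virus-induced cytopathic effects read out and reported as EC50 in µM.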

`CC[C@H](C)[C@@H]1NC(=O)[C@H](C(C)C)NC(=O)[C@H](CCCNC(=N)N)NC(=O)[C@@H]2CSSC[C@@H]3NC(=O)[C@H]([C@@H](C)O)NC(=O)[C@@H]4CSSC[C@H](NC(=O)[C@H](Cc5ccccc5)NC(=O)[C@H]([C@@H](C)O)NC(=O)[C@@H]5CCCN5C(=O)[C@H](CC(=O)O)NC(=O)CNC(=O)[C@H](CC(N)=O)NC(=O)[C@H](CCCNC(=N)N)NC(=O)[C@H](CCCCN)NC(=O)[C@H](CSSC[C@H](NC(=O)[C@H](C(C)C)NC(=O)[C@@H]5CCCN5C1=O)C(=O)N[C@@H]([C@@H](C)O)C(=O)N[C@@H](Cc1ccc(O)cc1)C(=O)N[C@@H](CO)C(=O)N[C@@H](C)C(=O)N[C@@H](C)C(=O)N[C@@H](CC(C)C)C(=O)NCC(=O)N4)NC(=O)[C@H](CC(C)C)NC(=O)CNC(=O)[C@H](CC(=O)O)NC(=O)[C@H](CO)NC(=O)[C@H](CCCNC(=N)N)NC(=O)[C@H](CC(=O)O)NC(=O)[C@H](CC(=O)O)NC3=O)C(=O)NCC(=O)N[C@@H](CCC(=O)O)C(=O)N[C@@H]([C@@H](C)O)C(=O)N2` [PALICOUREIN] (cyclo(AALGCTCDDRSDGLCKRNGDPTFCGETCRVIPVCTYS); disulfide 5-24, 7-28, 15-34) showed a pIC50 (CEM-SS) of 5.82 and a pEC50 [1] of 7.00.

Source: ChEMBL document CHEMBL1137803, “A novel anti-HIV macrocyclic peptide from Palicourea condensata” (J Nat Prod, 2001)
